Shown are actives, neighbours in structure and some others; about 2.3% of the full set was active somewhere.
DSG3 Ab inh = inhibitors of pemphigus antibody binding to human desmoglein-3 | DSG3-coupled beads, scFv-anti-DSG3-GFP binding, flow cytometry; active compounds read low | binding (percent of control), % at 10 µM | 0.48% of 310,000 active | AID 588358;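 active means binding more than 3 SD below its plate's average and above zero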;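 further: hits lower antibody fragment binding to DSG3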
Mcl-1 Bim block = disrupts Bim peptide binding to human Mcl-1. Q07820. Bead-based flow cytometry, Bim peptide-Mcl-1 binding. inhibition, % at 10 µM. 0.1% of 190,000 active. AID 1009; in the data active means inhibition above about 40%;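 further: 0% = no compound tracer wells and 100% = peptide blocker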
Mcl1 Bid PPI = disrupts binding of human Mcl-1 to Bid peptide; Q07820; TR-FRET Mcl-1/Bid-Dy647 peptide binding, 1536-well; inhibition, % at 21.7 µM; 0.97% of 220,000 active; AID 1021;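 active means compounds that cut the binding signal by more than half at the single screening dose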;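 further: His-tagged Mcl-1 with europium anti-His antibody binding Bid BH3 peptide; 0% = Mcl-1 plus peptide wells and 100% = peptide-only wells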
MCL1 BIM primary = disrupts human MCL1 binding to BIM-BH3 peptide | inhibition, % at 10.9 µM | Q07820 | 0.68% of 320,000 active | GST-MCL1 / FITC-Bim-BH3 fluorescence polarization;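 active means inhibition above the mean inhibition of all tested compounds plus 3 SD, set per campaign, cut at about 40% in these data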;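 further: 0% = DMSO wells and 100% = unlabeled Bim-BH3 peptide control; higher means more loss of mP so more displacement of Bim peptide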
Mcl1-Noxa inh = Mcl-1/Noxa interaction inhibition | inhibition, % at 21.7 µM | AID 1022 | Q07820 | TR-FRET Mcl-1/Noxa peptide binding, 2 h | 1.5% of 220,000 active;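 active means compounds that cut the protein-peptide binding signal by more than 50% relative to plate controls in a single-dose test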;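 further: His-tagged Mcl-1 with rhodamine Noxa BH3 peptide and terbium anti-His antibody; 0% = Mcl-1 plus Noxa peptide wells and 100% = peptide-only wells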
T cell HTS = modulates CD8 T cell binding to vesicles | 2C CD8+ T cell-vesicle binding, flow cytometry; active compounds read low | response (vesicle binding), % at 7 µM | 0.068% of 330,000 active;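 active means response, share of CD8 T cells binding vesicles, and their 90th percentile fluorescence all below set limits, cut at about 80% in these data, passing the limit was not always enough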;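 further: values below 100% mean blocked vesicle binding to the CD8+ T cells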
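Material: murine 2C transgenic CD8+ T lymphocytes / Also added: QL9-peptide-loaded Drosophila micro-vesicles bearing Ld, ICAM-1 and B7-1 / Schedule: binding step 1.5 h, 37 °C, antibody labelling 20 min, ice / Signal: flow cytometry, PE anti-B7-1 (FL2) versus Alexa647 anti-CD8 (FL8), PFA-fixed / Evaluation: percent CD8+ FL2 mean versus row control / Benchmarks: naked versus QL9-loaded vesicles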
* hit, by the source's call.

For COc1ccc(C(=O)Nn2c(C)nc3ccccc3c2=O)cc1Br the results were DSG3 Ab inh 72*, MCL1 BIM primary -4 and T cell HTS 136.
O=C(N/N=C/c1ccc(O)c(O)c1)c1cccc(S(=O)(=O)N2CCCCC2)c1 was read as DSG3 Ab inh 99, Mcl-1 Bim block 0, Mcl1 Bid PPI -21, MCL1 BIM primary 19, Mcl1-Noxa inh 56* and T cell HTS 212.
For O=C(COC(=O)c1ccc(N2CCOCC2)c([N+](=O)[O-])c1)Nc1ccc2c(c1)OCO2 the results were DSG3 Ab inh 78, Mcl-1 Bim block 1, Mcl1 Bid PPI -1, MCL1 BIM primary 0, Mcl1-Noxa inh -2 and T cell HTS 246.
For COc1ccc(NC2=Nc3cccc4cccc2c34)cc1 the results were DSG3 Ab inh 101, Mcl-1 Bim block -5, Mcl1 Bid PPI -18, MCL1 BIM primary -28, Mcl1-Noxa inh 14 and T cell HTS 353.
For CCc1ccc(NC(=O)CN(C(=O)N2CCN(CC)CC2)S(=O)(=O)c2ccc(C)cc2)cc1 the results were DSG3 Ab inh 101, MCL1 BIM primary 5 and T cell HTS 287.
Cn1c(N)c(C(=O)Nc2ccccc2F)sc1=S was read as DSG3 Ab inh 107, Mcl1 Bid PPI -31, MCL1 BIM primary 12, Mcl1-Noxa inh 1 and T cell HTS 798.
For COc1ccc(OC)c(Nc2nc(-c3cccc([N+](=O)[O-])c3)nc3ccccc23)c1 the results were DSG3 Ab inh 99, Mcl-1 Bim block 0, Mcl1 Bid PPI 70*, MCL1 BIM primary -5, Mcl1-Noxa inh 38 and T cell HTS inactive.
For CCCn1c(SCC(=O)NC2CCC(C)CC2)n[nH]c1=O (centres undefined) the results were DSG3 Ab inh 107, MCL1 BIM primary 48* and T cell HTS inactive.
`c1ccc(-c2nnc(-c3ccco3)o2)cc1` gave DSG3 Ab inh 109, Mcl-1 Bim block 0, Mcl1 Bid PPI -9, MCL1 BIM primary 1, Mcl1-Noxa inh -18 and T cell HTS 161.
CC(C)=C1C(=O)NN(c2ccc(F)c(Cl)c2)C1=O was read as DSG3 Ab inh 97, Mcl-1 Bim block 0, Mcl1 Bid PPI -10, MCL1 BIM primary -31, Mcl1-Noxa inh -8 and T cell HTS 107.
COc1cc(/C=C2/C(=O)N(c3ccc(C(=O)O)cc3)N=C2C)cc(OC)c1O was read as DSG3 Ab inh inconclusive and T cell HTS 531.
COc1cccc(-n2c(SCc3ccccn3)nc3c(c2=O)SCC3)c1 was read as DSG3 Ab inh 101, Mcl-1 Bim block -2, Mcl1 Bid PPI 82*, MCL1 BIM primary 5, Mcl1-Noxa inh 14 and T cell HTS 126.
For CC(=O)NC(=S)Nc1ccc(NC(=S)NC(=O)/C=C/c2ccco2)cc1 the results were Mcl1 Bid PPI 44, MCL1 BIM primary 2, Mcl1-Noxa inh 66* and T cell HTS 422.
For COc1ccc(CCNC(=O)C(=O)NCCC2CCCCN2S(=O)(=O)c2ccccc2)cc1 (centres undefined) the results were DSG3 Ab inh 101, MCL1 BIM primary -5 and T cell HTS 702.
Screening Cc1cccc(C2C3=C(Nc4[nH]n(-c5ccccc5)c(=O)c42)c2ccccc2C3=O)c1 (centres undefined) returned DSG3 Ab inh 98, Mcl-1 Bim block -4, Mcl1 Bid PPI -38 and Mcl1-Noxa inh 65*.
For COc1ccc(C(=O)/C=C/Nc2cccc(O)c2)cc1 the results were DSG3 Ab inh 108, Mcl-1 Bim block 5, Mcl1 Bid PPI -31, MCL1 BIM primary 48*, Mcl1-Noxa inh 6 and T cell HTS 225.
`Cc1c(C(=O)O)sc2nc(CSc3nnc(-c4ccc(F)cc4)n3C)[nH]c(=O)c12` gave DSG3 Ab inh 101, Mcl-1 Bim block 2, Mcl1 Bid PPI -33, MCL1 BIM primary 3, Mcl1-Noxa inh 15 and T cell HTS 106.
For COc1ccc(-c2nn(-c3ccccc3)cc2/C=N/NC(=O)c2cccc(S(=O)(=O)Nc3ccccc3OC)c2)cc1 the results were DSG3 Ab inh 83*, Mcl-1 Bim block -3, Mcl1 Bid PPI -6, MCL1 BIM primary -2, Mcl1-Noxa inh -26 and T cell HTS 360.
Screening O=C(CSc1ccc(Cl)cc1)N1N=CCC1c1ccccc1 (centres undefined) returned DSG3 Ab inh 114, Mcl1 Bid PPI -15, MCL1 BIM primary 0, Mcl1-Noxa inh -9 and T cell HTS 408.
`Cc1ccc(Cn2cnc3c(nnn3Cc3ccc(Cl)cc3)c2=O)cc1` gave DSG3 Ab inh 73*, Mcl-1 Bim block -3, Mcl1 Bid PPI -1, MCL1 BIM primary 5, Mcl1-Noxa inh 0 and T cell HTS 205.
Screening CC(=O)N=c1sc(S(N)(=O)=O)nn1C returned DSG3 Ab inh -12*, Mcl-1 Bim block 0, Mcl1 Bid PPI -5, MCL1 BIM primary 1, Mcl1-Noxa inh 3 and T cell HTS 717.
`COc1cccc(C(=O)N2CCN(Cc3ccccn3)CC2)c1OC` gave DSG3 Ab inh 99, Mcl-1 Bim block -1, Mcl1 Bid PPI 68*, MCL1 BIM primary -6, Mcl1-Noxa inh 28 and T cell HTS 495.
Screening CCOc1ccc2[nH]c3c(NCCO)ncnc3c2c1 returned DSG3 Ab inh 94 and T cell HTS 180.
`CC1(C)Cc2ccccc2C(Nn2cnnc2)=N1` gave DSG3 Ab inh 104, Mcl-1 Bim block 3, Mcl1 Bid PPI -15, MCL1 BIM primary 11, Mcl1-Noxa inh -18 and T cell HTS 398.
`NC(=O)NC(CC(=O)NCCc1ccc(S(N)(=O)=O)cc1)c1ccccc1Cl` (centres undefined) gave DSG3 Ab inh 102, Mcl1 Bid PPI -13, MCL1 BIM primary 8, Mcl1-Noxa inh -1 and T cell HTS 172.
`CC(Oc1ccccc1)C(=O)N=C1SC2CS(=O)(=O)CC2N1c1cccc(F)c1` (centres undefined) gave DSG3 Ab inh 107, MCL1 BIM primary -1 and T cell HTS 416.
COc1ccc(OCC(=O)NC2CCCN(Cc3ccc(Cl)cc3)C2)cc1 (centres undefined) was read as DSG3 Ab inh 114, MCL1 BIM primary -7 and T cell HTS 470.
Screening Cc1noc(C)c1COc1ccc(C(=O)Nc2cccnc2)cc1 returned DSG3 Ab inh 83, Mcl-1 Bim block 6, Mcl1 Bid PPI 12 and Mcl1-Noxa inh 53*.
Screening COc1cc(OC)cc(C(=O)N2CCC(N3CCN(c4ccccc4OC)CC3)CC2)c1 returned Mcl-1 Bim block -4, Mcl1 Bid PPI 57*, MCL1 BIM primary -1, Mcl1-Noxa inh 14 and T cell HTS 158.
Screening CN(C)c1ccnc2sc(C(N)=O)c(N)c12 returned DSG3 Ab inh 127, Mcl-1 Bim block 0, Mcl1 Bid PPI 97*, MCL1 BIM primary 11, Mcl1-Noxa inh -2 and T cell HTS 622.
`Clc1ccc2c(N/N=C/c3cccnc3)ccnc2c1` gave DSG3 Ab inh 106, Mcl-1 Bim block 2, Mcl1 Bid PPI -29, MCL1 BIM primary -1, Mcl1-Noxa inh 34 and T cell HTS 218.
Screening Cc1cccc(C)c1NC(=O)COC(=O)C1C2CC3OC(=O)C1C3C2 (centres undefined) returned MCL1 BIM primary 0 and T cell HTS 217.
Screening Cc1ccc(S(=O)(=O)N(CC(=O)Nc2cccc(C)c2C)C(=O)N2CCN(C)CC2)cc1 returned DSG3 Ab inh 99.

High-throughput results: PubChem, several laboratories
